According to ChEMBL document CHEMBL1151204, “Hypoglycemic effect and antioxidant potential of kaempferol-3,7-O-(alpha)-dirhamnoside from Bauhinia forficata leaves” (J Nat Prod, 2004):
Active and inactive are the calls of the source. The rule behind the calls is not given here.

Key:
Rattus norvegicus [1] = assay: Hypoglycemic activity in 16 hrs fasted Wistar rat assessed as reduction in serum glucose level at 100 mg/kg, po measured after 180 mins of glucose challenge by oral glucose tolerance test; assay type: functional
Procedure, shortened: (§1)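 Male Wistar rats, 160–190 g, fasted ≥16 h with water allowed. Oral gavage of glucose 4 g/kg alone or with compound 100 mg/kg. Controls: untreated rats and tolbutamide 100 mg/kg. Blood drawn from the retro-orbital plexus before and at 30, 60, 90 and 180 min after the load. Serum glucose by glucose oxidase; mean ± SEM, n = 3 in duplicate.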

Rattus norvegicus [2] = assay: Hypoglycemic activity in 16 hrs fasted Wistar rat assessed as reduction in serum glucose level at 100 mg/kg, po measured after 30 mins of glucose challenge by oral glucose tolerance test; assay type: functional; procedure, shortened: as §1
Rattus norvegicus [3] = assay: Hypoglycemic activity in 16 hrs fasted Wistar rat assessed as reduction in serum glucose level at 100 mg/kg, po measured after 90 mins of glucose challenge by oral glucose tolerance test; assay type: functional; procedure, shortened: as §1
Rattus norvegicus [4] = assay: Hypoglycemic activity in 16 hrs fasted Wistar rat assessed as reduction in serum glucose level at 100 mg/kg, po measured after 60 mins of glucose challenge by oral glucose tolerance test; assay type: functional; procedure, shortened: as §1
Rattus norvegicus [5] = assay: Hypoglycemic activity in diabetic 16 hrs fasted Wistar rat assessed as reduction in alloxan-induced serum glucose level at 50 mg/kg, po after 3 hrs by glucose oxidase method; assay type: functional
Procedure, shortened: (§2)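 Male Wistar rats, 160–190 g. Alloxan monohydrate 60 mg/kg i.v. in 0.9% NaCl given after an overnight fast. Rats with serum glucose 25–30.5 mmol/L at 72 h were fasted and randomized to diabetic, vehicle (0.5 mL 1% EtOH–H2O) or compound groups. Compound given by oral gavage. Retro-orbital serum glucose by glucose oxidase at 0, 1, 2 and 3 h. Mean ± SEM, n = 6 in duplicate, compared with 0 h.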

Rattus norvegicus [6] = assay: Hypoglycemic activity in diabetic 16 hrs fasted Wistar rat assessed as reduction in alloxan-induced serum glucose level at 50 mg/kg, po after 1 hr by glucose oxidase method; assay type: functional; procedure, shortened: as §2
Rattus norvegicus [7] = assay: Hypoglycemic activity in normal 16 hrs fasted Wistar rat assessed as reduction in serum glucose level at 200 mg/kg, po after 1 hr by glucose oxidase method; assay type: functional
Procedure, shortened: (§3)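 Male Wistar rats, 160–190 g, fasted ≥16 h with free water. Groups: control, vehicle (0.5 mL 1% EtOH–H2O) and compound by oral gavage. Retro-orbital blood drawn and centrifuged; serum glucose by glucose oxidase at 0, 1, 2 and 3 h. Mean ± SEM, n = 6 in duplicate, compared with the 0 h value.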

Rattus norvegicus [8] = assay: Hypoglycemic activity in normal 16 hrs fasted Wistar rat assessed as reduction in serum glucose level at 50 mg/kg, po after 3 hrs by glucose oxidase method; assay type: functional; procedure, shortened: as §3
Rattus norvegicus [9] = assay: Hypoglycemic activity in diabetic 16 hrs fasted Wistar rat assessed as reduction in alloxan-induced serum glucose level at 50 mg/kg, po after 2 hrs by glucose oxidase method; assay type: functional; procedure, shortened: as §2
Liver microsomes [10] = assay: Antioxidant activity in Wistar rat liver microsomes assessed as inhibition of ascorbyl radical-induced lipid peroxidation by TBARS assay; assay type: functional, Microsome
Procedure, shortened: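 Microsomes from male Wistar rat liver, isolated by differential centrifugation with calcium aggregation and stored at -70 °C; protein by Lowry, fixed at 2 mg/mL. Ascorbyl-radical peroxidation started with 25 µM FeSO4 plus 500 µM ascorbate. TBARS read with extinction coefficient 1.56 × 10^5 M-1 cm-1; IC50 derived; mean ± SEM, n = 3 in duplicate.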

Liver microsomes [11] = assay: Antioxidant activity in Wistar rat liver microsomes assessed as inhibition of hydroxyl radical-induced lipid peroxidation by TBARS assay; assay type: functional, Microsome
Procedure, shortened: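 Male Wistar rat liver microsomes, isolated by differential centrifugation with calcium aggregation and stored at -70 °C, at 2 mg protein/mL in 0.1 M KH2PO4 pH 7.4. Hydroxyl-radical peroxidation started with 25 µM FeCl2, 2.8 mM H2O2 and 100 µM sodium ascorbate. TBARS read with extinction coefficient 1.56 × 10^5 M-1 cm-1; IC50 derived; mean ± SEM, n = 3 in duplicate.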

Rattus norvegicus [12] = assay: Hypoglycemic activity in normal 16 hrs fasted Wistar rat assessed as reduction in serum glucose level at 50 mg/kg, po after 2 hrs by glucose oxidase method; assay type: functional; procedure, shortened: as §3
Rattus norvegicus [13] = assay: Hypoglycemic activity in normal 16 hrs fasted Wistar rat assessed as reduction in serum glucose level at 50 mg/kg, po after 1 hr by glucose oxidase method; assay type: functional; procedure, shortened: as §3
Rattus norvegicus [14] = assay: Hypoglycemic activity in normal 16 hrs fasted Wistar rat assessed as reduction in serum glucose level at 100 mg/kg, po after 3 hrs by glucose oxidase method; assay type: functional; procedure, shortened: as §3
Lung [15] = assay: Antioxidant activity in Wistar rat lung assessed as maximal inhibition of myeloperoxidase at 400 uM
[16] = test system: Radical scavenging activity; assay: Antioxidant activity assessed as DPPH radical scavenging activity; assay type: functional
Procedure, shortened: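 DPPH in EtOH, 200 μM, in the medium; radical loss read as absorbance decrease at 515 nm.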

Rattus norvegicus [17] = assay: Hypoglycemic activity in normal 16 hrs fasted Wistar rat assessed as reduction in serum glucose level at 100 mg/kg, po after 1 hr by glucose oxidase method; assay type: functional; procedure, shortened: as §3
[18] = Antioxidant activity in 1-alpha-phosphatidylcholine liposome assessed as inhibition of ascorbyl radical-induced lipid peroxidation by TBARS assay; assay type: functional
Procedure, shortened: (§4)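 Egg-yolk phosphatidylcholine or soybean asolectin bilayer liposomes made by cholate/deoxycholate solubilisation then dialysis; lipid 12.5 mg/mL. Ascorbyl-radical peroxidation started with 25 µM FeSO4 plus 500 µM ascorbate. TBARS read with extinction coefficient 1.56 × 10^5 M-1 cm-1; IC50 derived; mean ± SEM, n = 3 in duplicate.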

Rattus norvegicus [19] = assay: Hypoglycemic activity in normal 16 hrs fasted Wistar rat assessed as reduction in serum glucose level at 100 mg/kg, po after 2 hrs by glucose oxidase method; assay type: functional; procedure, shortened: as §3
Rattus norvegicus [20] = assay: Hypoglycemic activity in diabetic 16 hrs fasted Wistar rat assessed as reduction in alloxan-induced serum glucose level at 200 mg/kg, po after 3 hrs by glucose oxidase method; assay type: functional; procedure, shortened: as §2
Rattus norvegicus [21] = assay: Hypoglycemic activity in diabetic 16 hrs fasted Wistar rat assessed as reduction in alloxan-induced serum glucose level at 100 mg/kg, po after 1 hr by glucose oxidase method; assay type: functional; procedure, shortened: as §2
Lung [22] = assay: Antioxidant activity in Wistar rat lung assessed as half maximal inhibition of myeloperoxidase; assay type: functional, tissue-based
Procedure, shortened: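 Enzyme source: rat lung homogenised in ice-cold phosphate buffer. Activity was read as the slope of absorbance at 450 nm with o-dianisidine-2HCl and H2O2 and converted to units against a standard curve of commercial enzyme. Each concentration point was monitored kinetically, and the concentration giving half-maximal inhibition (K0.5) was taken from the inhibition curve.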

Rattus norvegicus [23] = assay: Hypoglycemic activity in diabetic 16 hrs fasted Wistar rat assessed as reduction in alloxan-induced serum glucose level at 200 mg/kg, po after 2 hrs by glucose oxidase method; assay type: functional; procedure, shortened: as §2
Rattus norvegicus [24] = assay: Hypoglycemic activity in normal 16 hrs fasted Wistar rat assessed as reduction in serum glucose level at 200 mg/kg, po after 2 hrs by glucose oxidase method; assay type: functional; procedure, shortened: as §3
[25] = Antioxidant activity in asolectin liposome assessed as inhibition of ascorbyl radical-induced lipid peroxidation by TBARS assay; assay type: functional; procedure, shortened: as §4
Rattus norvegicus [26] = assay: Hypoglycemic activity in diabetic 16 hrs fasted Wistar rat assessed as reduction in alloxan-induced serum glucose level at 100 mg/kg, po after 3 hrs by glucose oxidase method; assay type: functional; procedure, shortened: as §2
Rattus norvegicus [27] = assay: Hypoglycemic activity in diabetic 16 hrs fasted Wistar rat assessed as reduction in alloxan-induced serum glucose level at 100 mg/kg, po after 2 hrs by glucose oxidase method; assay type: functional; procedure, shortened: as §2
Rattus norvegicus [28] = assay: Hypoglycemic activity in diabetic 16 hrs fasted Wistar rat assessed as reduction in alloxan-induced serum glucose level at 200 mg/kg, po after 1 hr by glucose oxidase method; assay type: functional; procedure, shortened: as §2
Rattus norvegicus [29] = assay: Hypoglycemic activity in normal 16 hrs fasted Wistar rat assessed as reduction in serum glucose level at 200 mg/kg, po after 3 hrs by glucose oxidase method; assay type: functional; procedure, shortened: as §3

For `CCCCNC(=O)NS(=O)(=O)c1ccc(C)cc1` [TOLBUTAMIDE], the Activity (Rattus norvegicus [1]) was 5.2 mmol/L, the Activity (Rattus norvegicus [2]) was 7.8 mmol/L and the Activity (Rattus norvegicus [3]) was 5.9 mmol/L. It also gave an Activity (Rattus norvegicus [4]) of 6.3 mmol/L.
With `C[C@@H]1O[C@@H](Oc2cc(O)c3c(=O)c(O[C@@H]4O[C@@H](C)[C@H](O)[C@@H](O)[C@H]4O)c(-c4ccc(O)cc4)oc3c2)[C@H](O)[C@H](O)[C@H]1O` [KAEMPFERITRIN] the Activity (Rattus norvegicus [5]) was 25.3 mmol/L, the Activity (Rattus norvegicus [1]) was 6.7 mmol/L and the Activity (Rattus norvegicus [6]) was 23.5 mmol/L. The Activity (Rattus norvegicus [7]) was 4.5 mmol/L, the Activity (Rattus norvegicus [8]) was 6.2 mmol/L and the Activity (Rattus norvegicus [9]) was 25.2 mmol/L. The IC50 (Liver microsomes [10]) was 320 µM, the IC50 (Liver microsomes [11]) was 85 µM and the Activity (Rattus norvegicus [12]) was 5.9 mmol/L. For the same compound, the Activity (Rattus norvegicus [13]) was 5.5 mmol/L, the Activity (Rattus norvegicus [14]) was 6.2 mmol/L and the Activity (Rattus norvegicus [2]) was 9.5 mmol/L. For the same compound, the Activity (Lung [15]) was “Active”, the IC50 [16] was 84 µM and the Activity (Rattus norvegicus [17]) was 5.4 mmol/L. It also gave an IC50 [18] of 112 µM, an Activity (Rattus norvegicus [3]) of 8.2 mmol/L and an Activity (Rattus norvegicus [19]) of 5.5 mmol/L. The Activity (Rattus norvegicus [20]) was 22.4 mmol/L, the Activity (Rattus norvegicus [21]) was 24.3 mmol/L and the K (Lung [22]) was 86 µM. It also gave an Activity (Rattus norvegicus [23]) of 22.2 mmol/L, an Activity (Rattus norvegicus [24]) of 5 mmol/L and an Activity (Rattus norvegicus [4]) of 8.8 mmol/L. For the same compound, the IC50 [25] was 223 µM, the Activity (Rattus norvegicus [26]) was 24 mmol/L and the Activity (Rattus norvegicus [27]) was 24 mmol/L. It also gave an Activity (Rattus norvegicus [28]) of 22.4 mmol/L and an Activity (Rattus norvegicus [29]) of 5.1 mmol/L.
`O=c1c(O)c(-c2ccc(O)c(O)c2)oc2cc(O)cc(O)c12` [QUERCETIN] showed an IC50 (Liver microsomes [10]) of 125 µM, an IC50 (Liver microsomes [11]) of 7.5 µM and an IC50 [18] of 80 µM. It also gave an IC50 [25] of 80 µM.
